Measured values: article PMC2745083 (Neuropharmacology, 2009)

Tests used:
[1] = LogD determination; format: physicochemical; settings: octanol/phosphate buffer, pH 7.4
Outline: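 Formulated [11C]-labeled test compound was partitioned between octanol and phosphate buffer (pH 7.4), vortexed 2 min and centrifuged 2 min. Both layers were sampled. The octanol layer was serially transferred to fresh octanol/buffer and the procedure repeated, giving six sample sets. Radioactivity was measured in a well counter. logD = log(decay-corrected octanol activity × 10 / decay-corrected buffer activity).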

[2] = Plasma protein binding assay; format: in vitro ADME; settings: baboon
Outline: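 Formulated [11C]-labeled test compound was incubated 10 min at room temperature in baboon plasma pooled from at least 4 animals. Total activity was sampled, then plasma was ultrafiltered through a Centrifree device (10 min centrifugation) and the filtrate counted. %unbound = Aunbound × 100 / total activity.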

[3] = Brain homogenate analysis for parent compound after i.p. injection; format: in vivo, Sprague Dawley rats; settings: rat, ~65 min post injection
Outline: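 Male Sprague Dawley rats (7–8 weeks) under isoflurane/oxygen got the [11C]-labeled test compound i.p. via a butterfly catheter with a saline rinse (3.0 ± 0.4 mCi), followed by 60 min dynamic PET. Animals were decapitated and brains homogenized in water. The homogenate was precipitated with cold acetonitrile, vortexed and centrifuged (2000 rcf, 2 min). The supernatant was spiked with standard, γ-counted and run on HPLC; the co-eluting fraction was counted as a decay-corrected ratio to initial homogenate radioactivity.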

[4] = not given; remark: listed apart in the source
[5] = in vivo, 10 mg/kg; cited from earlier work
[6] = [acetyl-11C]-SA from published data; ref Hooker et al., 2008; cited from earlier work
[7] = [acetyl-11C]-SA from published data; ref Hooker et al., 2008; cited from earlier work; remark: listed apart in the source
[8] = baboon, i.v., acetyl-labeled SA, previous study; ref Hooker, 2008; cited from earlier work
[9] = system: permeability glycoprotein (P-gp); settings: ref Teksin et al., 2009; cited from earlier work
[10] = female, baboon (Papio anubis), in vivo, iv

| SMILES | logD [1] | fraction unbound at 10 min [2] | proportion of parent compound remaining in brain homogenate [3] [%] | proportion of parent remaining in brain homogenate, fold higher than [11C]-SA [3] [fold] | plasma radioactivity that was parent compound [10] [%] | maximum average concentration in the brain ([4]; baboon, bolus intravenous administration, whole brain ROI) [% ID/cm^3] | brain radioactivity at 60 min after injection (cleared to) ([4]; baboon, i.v., labeled at the methyl ester) [%] | time to be metabolized to ~50% in plasma (baboon plasma after i.v. injection) | antinociception after 30 minutes [5] | LogD (pH 7.4) [6] | Plasma Protein Binding (% unbound) [7] | residual radioactivity in brain at 60 min after injection [8] [% ID/cm^3] | efflux by permeability glycoprotein (P-gp) [9] | lower average maximum brain concentration relative to [11C]-SA [4, 10] | time of peak brain concentration [4, 10] [s] | time to clear to half of maximum brain concentration [4, 10] [min] |
| --- | --- | --- | --- | --- | --- | --- | --- | --- | --- | --- | --- | --- | --- | --- | --- | --- |
| CCOCO[C@H]1C[C@@H](C(=O)OC)[C@]2(C)CC[C@H]3C(=O)O[C@H](c4ccoc4)C[C@]3(C)[C@H]2C1=O [EOM-SB] | 2.46 ± 0.01 | 0.234 | 14 | ~3 | ~50 | – | – | – | – | – | – | – | – | – | – | – |
| COC(=O)[C@@H]1C[C@H](OC(C)=O)C(=O)[C@H]2[C@@]1(C)CC[C@H]1C(=O)O[C@H](c3ccoc3)C[C@]21C [SA, Salvinorin A] | – | – | – | – | – | 0.015 | 0.001 | under 5 min | no detectable antinociception | 2.34 ± 0.09 (n = 4) | 16.1 % (n = 2) | 0.004 | efflux | – | – | – |
| COC(=O)[C@@H]1C[C@H](O)C(=O)[C@H]2[C@@]1(C)CC[C@H]1C(=O)O[C@H](c3ccoc3)C[C@]21C [SB, Salvinorin B] | 1.5 | 0.473 | – | – | – | – | – | – | – | – | – | – | – | approximately 20% | 70 | 6.0 |
